Experimental findings from ChEMBL document CHEMBL1944533, “Synthesis and evaluation of anti-tubercular and antibacterial activities of new 4-(2,6-dichlorobenzyloxy)phenyl thiazole, oxazole and imidazole derivatives. Part 2” (2012) are described below.

In brackets after ≈: the same amount, converted by molar mass.

One assay deals with Escherichia coli. The assay can be described thus: Antibacterial activity against Escherichia coli clinical isolate after 16 to 20 hrs by two fold agar dilution method. It is filed as functional. Summed up: (§1)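 Two-fold dilutions of test compounds and reference antibiotics made in molten Mueller-Hinton agar held at 37 °C, final range […]; drug-free medium as control. Plates spot-inoculated with culture containing 10⁴ CFU/mL of each clinical isolate, incubated at 37 °C; MIC read as lowest inhibiting concentration.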
(In agar dilution, organisms are placed on agar that contains the substance at set levels.)
With `CCOC(=O)c1sc(NC(=O)c2ccc(Cl)cc2)nc1-c1ccc(OCc2c(Cl)cccc2Cl)cc1`, the MIC was above 128 µM.

In turn, `CCCC(=O)Nc1nc(-c2ccc(OCc3c(Cl)cccc3Cl)cc2)c(C(=O)O)s1` displayed an MIC above 128 µM.

On to `CCOC(=O)c1sc(NC(=O)c2ccc(OC)cc2)nc1-c1ccc(OCc2c(Cl)cccc2Cl)cc1`, for which the MIC was above 128 µM.

In turn, `CCCC(=O)Nc1nc(-c2ccc(OCc3c(Cl)cccc3Cl)cc2)c(C(=O)OCC)s1` registered an MIC above 128 µM.

`O=C(Nc1nc(-c2ccc(OCc3c(Cl)cccc3Cl)cc2)c(C(=O)O)s1)c1ccccc1` displayed an MIC above 128 µM.

In turn, `COc1ccc(C(=O)Nc2nc(-c3ccc(OCc4c(Cl)cccc4Cl)cc3)c(C(=O)O)s2)cc1` registered an MIC above 128 µM.

Take `CCOC(=O)c1sc(NC(=O)c2ccccc2)nc1-c1ccc(OCc2c(Cl)cccc2Cl)cc1`: the MIC was above 128 µM.

In turn, `CCOC(=O)c1sc(NC(=O)c2ccc(Cl)cc2Cl)nc1-c1ccc(OCc2c(Cl)cccc2Cl)cc1` came in with an MIC above 128 µM.

The molecule `C=CC(=O)Nc1nc(-c2ccc(OCc3c(Cl)cccc3Cl)cc2)c(C(=O)OCC)s1` returned an MIC above 128 µM.

`CC1(C)S[C@@H]2[C@H](NC(=O)[C@H](N)c3ccccc3)C(=O)N2[C@H]1C(=O)O` [AMPICILLIN] showed an MIC of 10.8 µM (≈ 3.77 µg/mL).

For `O=C(Nc1nc(-c2ccc(OCc3c(Cl)cccc3Cl)cc2)c(C(=O)O)s1)c1ccc(Cl)cc1`, the MIC is above 128 µM.

`O=C(Nc1nc(-c2ccc(OCc3c(Cl)cccc3Cl)cc2)c(C(=O)O)s1)c1ccc(Cl)cc1Cl`: the MIC is above 128 µM.

GENTAMICIN registered an MIC of 0.43 µM.

Another assay concerns Mycobacterium tuberculosis. Kind of assay: Antitubercular activity against Mycobacterium tuberculosis H37Rv after 16 to 24 hrs by microplate alamar blue assay. Format: functional. Summed up: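 DMSO stocks (12.8 mM) two-fold diluted in Middlebrook 7H12 medium (7H9 with casitone, palmitic acid, BSA, catalase); final concentrations 128 down to 0.5. H37Rv inoculum 2 × 10⁵ cfu/mL added, 37 °C for 7 days, then Tween 80 plus Alamar Blue, further 16–24 h. Fluorescence ex 530/em 590 nm; MIC = lowest concentration giving ≥90% fluorescence reduction versus replicate bacteria-only controls.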
(Alamar Blue is a resazurin reagent that responds to reducing activity.)
On to `CCOC(=O)c1sc(NC(=O)c2ccc(Cl)cc2)nc1-c1ccc(OCc2c(Cl)cccc2Cl)cc1`, for which inhibition of growth (MIC) required 1 µM (≈ 0.562 µg/mL).

`CCCC(=O)Nc1nc(-c2ccc(OCc3c(Cl)cccc3Cl)cc2)c(C(=O)O)s1` had an MIC above 128 µM.

In the case of `O=[N+]([O-])c1cn2c(n1)OC[C@@H](OCc1ccc(OC(F)(F)F)cc1)C2` [PRETOMANID], the MIC was determined as 0.44 µM (≈ 0.158 µg/mL).

Molecule `CCOC(=O)c1sc(NC(=O)c2ccc(OC)cc2)nc1-c1ccc(OCc2c(Cl)cccc2Cl)cc1` came in with a minimal inhibitory concentration (MIC) of 7.6 µM (≈ 4.24 µg/mL).

Molecule `O=C(Nc1c(C(=O)O)ncn1-c1ccc(OCc2c(Cl)cccc2Cl)cc1)c1ccc(Cl)cc1` yielded an MIC above 128 µM.

Molecule `CCCC(=O)Nc1nc(-c2ccc(OCc3c(Cl)cccc3Cl)cc2)c(C(=O)OCC)s1` displayed an MIC of 60.8 µM (≈ 30 µg/mL).

The molecule `O=C(Nc1nc(-c2ccc(OCc3c(Cl)cccc3Cl)cc2)c(C(=O)O)s1)c1ccccc1` had an MIC above 128 µM.

As to `COc1ccc(C(=O)Nc2nc(-c3ccc(OCc4c(Cl)cccc4Cl)cc3)c(C(=O)O)s2)cc1`, the MIC was above 128 µM.

In turn, `CCOC(=O)c1sc(NC(=O)c2ccccc2)nc1-c1ccc(OCc2c(Cl)cccc2Cl)cc1` displayed an MIC of 61.2 µM (≈ 32.3 µg/mL).

Turning to `COc1c(N2C[C@@H]3CCCN[C@@H]3C2)c(F)cc2c(=O)c(C(=O)O)cn(C3CC3)c12` [MOXIFLOXACIN], the MIC came to 0.5 µM (≈ 0.201 µg/mL).

Consider `NNC(=O)c1ccncc1` [ISONIAZID], for which the MIC was 0.81 µM (≈ 0.111 µg/mL).

The molecule `CCOC(=O)c1nc(-c2ccc(OCc3c(Cl)cccc3Cl)cc2)oc1NC(=O)c1ccc(Cl)cc1` came in with an MIC above 128 µM.

Molecule `CCOC(=O)c1sc(NC(=O)c2ccc(Cl)cc2Cl)nc1-c1ccc(OCc2c(Cl)cccc2Cl)cc1` gave an MIC of 25.4 µM (≈ 15.1 µg/mL).

As to `C=CC(=O)Nc1nc(-c2ccc(OCc3c(Cl)cccc3Cl)cc2)c(C(=O)OCC)s1`, the MIC stood at 7.2 µM (≈ 3.44 µg/mL).

The molecule `O=C(Nc1nc(-c2ccc(OCc3c(Cl)cccc3Cl)cc2)c(C(=O)O)s1)c1ccc(Cl)cc1` yielded an MIC above 128 µM.

Turning to `O=C(Nc1nc(-c2ccc(OCc3c(Cl)cccc3Cl)cc2)c(C(=O)O)s1)c1ccc(Cl)cc1Cl`, the MIC was determined as 45.5 µM (≈ 25.9 µg/mL).

Consider `O=C(Nc1oc(-c2ccc(OCc3c(Cl)cccc3Cl)cc2)nc1C(=O)O)c1ccc(Cl)cc1`, for which the MIC was above 128 µM.

`CCOC(=O)c1ncn(-c2ccc(OCc3c(Cl)cccc3Cl)cc2)c1NC(=O)c1ccc(Cl)cc1` returned an MIC above 128 µM.

For another assay, the system named is Streptococcus pneumoniae. Kind of assay: Antibacterial activity against pencillin-resistant Streptococcus pneumoniae after 16 to 20 hrs by two fold agar dilution method. Format: functional. Summed up:
as §1
`CCOC(=O)c1sc(NC(=O)c2ccc(Cl)cc2)nc1-c1ccc(OCc2c(Cl)cccc2Cl)cc1` showed an MIC above 128 µM.

For `CCCC(=O)Nc1nc(-c2ccc(OCc3c(Cl)cccc3Cl)cc2)c(C(=O)O)s1`, the MIC was above 128 µM.

Regarding `CCOC(=O)c1sc(NC(=O)c2ccc(OC)cc2)nc1-c1ccc(OCc2c(Cl)cccc2Cl)cc1`, the MIC was above 128 µM.

For the molecule `CCCC(=O)Nc1nc(-c2ccc(OCc3c(Cl)cccc3Cl)cc2)c(C(=O)OCC)s1`, the MIC was above 128 µM.

`O=C(Nc1nc(-c2ccc(OCc3c(Cl)cccc3Cl)cc2)c(C(=O)O)s1)c1ccccc1` yielded an MIC above 128 µM.

Take `COc1ccc(C(=O)Nc2nc(-c3ccc(OCc4c(Cl)cccc4Cl)cc3)c(C(=O)O)s2)cc1`: the minimal inhibitory concentration (MIC) is above 128 µM.

With `CCOC(=O)c1sc(NC(=O)c2ccccc2)nc1-c1ccc(OCc2c(Cl)cccc2Cl)cc1`, the MIC was above 128 µM.

On to `CCOC(=O)c1sc(NC(=O)c2ccc(Cl)cc2Cl)nc1-c1ccc(OCc2c(Cl)cccc2Cl)cc1`, for which the MIC was above 128 µM.

In turn, `C=CC(=O)Nc1nc(-c2ccc(OCc3c(Cl)cccc3Cl)cc2)c(C(=O)OCC)s1` registered an MIC above 128 µM.

With `CC1(C)S[C@@H]2[C@H](NC(=O)[C@H](N)c3ccccc3)C(=O)N2[C@H]1C(=O)O` [AMPICILLIN], the MIC turned out to be 10.8 µM (≈ 3.77 µg/mL).

`O=C(Nc1nc(-c2ccc(OCc3c(Cl)cccc3Cl)cc2)c(C(=O)O)s1)c1ccc(Cl)cc1`: the MIC is above 128 µM.

`O=C(Nc1nc(-c2ccc(OCc3c(Cl)cccc3Cl)cc2)c(C(=O)O)s1)c1ccc(Cl)cc1Cl` showed an MIC above 128 µM.

For GENTAMICIN, the MIC came to 6.9 µM.

Another assay has as its system Streptococcus pneumoniae. The assay can be described thus: Antibacterial activity against Streptococcus pneumoniae clinical isolate after 16 to 20 hrs by two fold agar dilution method. It is filed as functional. Summed up:
as §1
`CCOC(=O)c1sc(NC(=O)c2ccc(Cl)cc2)nc1-c1ccc(OCc2c(Cl)cccc2Cl)cc1`: inhibition of growth (MIC) required 7.12 µM (≈ 4 µg/mL).

In turn, `CCCC(=O)Nc1nc(-c2ccc(OCc3c(Cl)cccc3Cl)cc2)c(C(=O)O)s1` registered an MIC of at most 0.134 µM.

`CCOC(=O)c1sc(NC(=O)c2ccc(OC)cc2)nc1-c1ccc(OCc2c(Cl)cccc2Cl)cc1` registered an MIC of at most 0.112 µM.

`CCCC(=O)Nc1nc(-c2ccc(OCc3c(Cl)cccc3Cl)cc2)c(C(=O)OCC)s1`: the MIC was at most 0.127 µM.

As to `O=C(Nc1nc(-c2ccc(OCc3c(Cl)cccc3Cl)cc2)c(C(=O)O)s1)c1ccccc1`, the MIC is at most 0.125 µM.

`COc1ccc(C(=O)Nc2nc(-c3ccc(OCc4c(Cl)cccc4Cl)cc3)c(C(=O)O)s2)cc1` showed an MIC of at most 0.118 µM.

The molecule `CCOC(=O)c1sc(NC(=O)c2ccccc2)nc1-c1ccc(OCc2c(Cl)cccc2Cl)cc1` had an MIC of at most 0.119 µM.

Molecule `CCOC(=O)c1sc(NC(=O)c2ccc(Cl)cc2Cl)nc1-c1ccc(OCc2c(Cl)cccc2Cl)cc1` displayed an MIC above 128 µM.

Molecule `C=CC(=O)Nc1nc(-c2ccc(OCc3c(Cl)cccc3Cl)cc2)c(C(=O)OCC)s1` yielded an MIC of at most 0.131 µM.

`CC1(C)S[C@@H]2[C@H](NC(=O)[C@H](N)c3ccccc3)C(=O)N2[C@H]1C(=O)O` [AMPICILLIN]: inhibition of growth (MIC) required 0.168 µM (≈ 0.0587 µg/mL).

For the molecule `O=C(Nc1nc(-c2ccc(OCc3c(Cl)cccc3Cl)cc2)c(C(=O)O)s1)c1ccc(Cl)cc1`, the minimum inhibitory concentration (MIC) is at most 0.117 µM.

Turning to `O=C(Nc1nc(-c2ccc(OCc3c(Cl)cccc3Cl)cc2)c(C(=O)O)s1)c1ccc(Cl)cc1Cl`, the MIC was above 128 µM.

GENTAMICIN yielded a minimum inhibitory concentration (MIC) of 6.9 µM.

For the next assay, the system named is Staphylococcus aureus. Kind of assay: Antibacterial activity against Staphylococcus aureus clinical isolate after 16 to 20 hrs by two fold agar dilution method. Format: functional. A digest of the protocol:
as §1
`CCOC(=O)c1sc(NC(=O)c2ccc(Cl)cc2)nc1-c1ccc(OCc2c(Cl)cccc2Cl)cc1` yielded an MIC above 128 µM.

Take `CCCC(=O)Nc1nc(-c2ccc(OCc3c(Cl)cccc3Cl)cc2)c(C(=O)O)s1`: the MIC is above 128 µM.

`CCOC(=O)c1sc(NC(=O)c2ccc(OC)cc2)nc1-c1ccc(OCc2c(Cl)cccc2Cl)cc1` registered an MIC above 128 µM.

The molecule `CCCC(=O)Nc1nc(-c2ccc(OCc3c(Cl)cccc3Cl)cc2)c(C(=O)OCC)s1` displayed a minimal inhibitory concentration (MIC) above 128 µM.

Regarding `O=C(Nc1nc(-c2ccc(OCc3c(Cl)cccc3Cl)cc2)c(C(=O)O)s1)c1ccccc1`, the minimum inhibitory concentration (MIC) is above 128 µM.

In turn, `COc1ccc(C(=O)Nc2nc(-c3ccc(OCc4c(Cl)cccc4Cl)cc3)c(C(=O)O)s2)cc1` returned an MIC above 128 µM.

`CCOC(=O)c1sc(NC(=O)c2ccccc2)nc1-c1ccc(OCc2c(Cl)cccc2Cl)cc1` registered an MIC above 128 µM.

In turn, `CCOC(=O)c1sc(NC(=O)c2ccc(Cl)cc2Cl)nc1-c1ccc(OCc2c(Cl)cccc2Cl)cc1` showed an MIC above 128 µM.

`C=CC(=O)Nc1nc(-c2ccc(OCc3c(Cl)cccc3Cl)cc2)c(C(=O)OCC)s1` yielded an MIC above 128 µM.

In turn, `CC1(C)S[C@@H]2[C@H](NC(=O)[C@H](N)c3ccccc3)C(=O)N2[C@H]1C(=O)O` [AMPICILLIN] returned an MIC of 2.7 µM (≈ 0.943 µg/mL).

`O=C(Nc1nc(-c2ccc(OCc3c(Cl)cccc3Cl)cc2)c(C(=O)O)s1)c1ccc(Cl)cc1` displayed an MIC above 128 µM.

In turn, `O=C(Nc1nc(-c2ccc(OCc3c(Cl)cccc3Cl)cc2)c(C(=O)O)s1)c1ccc(Cl)cc1Cl` registered an MIC above 128 µM.

GENTAMICIN displayed an MIC of 6.9 µM.

The MIC is the smallest concentration in the dilution series that meets the test's criterion for growth inhibition. Low values mean inhibition by little substance, high ones a need for much substance.
